# Data from PubChem BioAssay AID1943 (The Scripps Research Institute Molecular Screening Center, 2009).
# Hit rate of the full screen: of about 1,600 compounds, about 500 (31%) were called active. Many of the other results were omitted from the sample, so actives are more common in it than they were. Unmarked numbers belong to inactive results.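 Rule for the calls: active = inhibition above the mean of all tested compounds plus 3 SD, cutoff set per campaign (cut at about 36% in these data); inactive = the rest.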
# Tested on: Hepatitis C virus NS3 helicase
# Assay: HCV NS3 helicase inhibitors, retest, confirmation, biochemical, Cy5 molecular beacon fluorescence, triplicate (AID 1943)
# Conditions: NS3 helicase DNA unwinding, at 10.9 µM, active compounds read high
# Outline: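 Assay system: HCV NS3 helicase fragment enzyme; also added: Quenchable beacon DNA duplex and ATP; schedule: compound added before ATP, reads at 0 and 60 min, 25 °C; measured by: Cy5 fluorescence quenching by beacon hairpin; control set: DMSO and thioflavine S wells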
row,Structure (SMILES),inhibition
1,COc1ccc(N2C(=O)/C(=C/c3ccco3)C(=O)NC2=S)cc1,82% (active)
2,CC(C)n1c(=O)c(C=Nc2ccc(Br)cc2)c(O)n(Cc2ccco2)c1=O,1.92%
3,O=C1CC(=O)N(Cc2ccccc2)C(=O)N1CCCCCCN1C(=O)CC(=O)N(Cc2ccccc2)C1=O,55.3% (active)
